Test results reported in ChEMBL document CHEMBL1155808, “Antitumor activity of bis-indole derivatives” (J Med Chem, 2008).
Counter-ions that a name gives are not always drawn. Activity calls are given as the source filed them. The rule behind the calls is not given here.

Assays:
[1] = Cytotoxicity against human leukemia cells; assay type: functional; conditions: Leukemia cell; for TGI: read-out: pTGI (converted); for CC50: read-out: pLC50 (the source's name) (converted)
In short: (§1)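 NCI 60-cell-line human tumour screen, with subpanels for leukemia, melanoma, lung, colon, kidney, ovary, breast, prostate and CNS. Compounds were dissolved in DMSO and tested at five ten-fold dilutions, highest 10^-4 M (10^-3 M for some). Endpoints were GI50, TGI and LC50, reported as negative log molar. Some compounds were assayed once, others two or three times.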

[2] = Cytotoxicity against human central nervous system cancer cells; assay type: functional; conditions: Cancer cell lines; for TGI: read-out: pTGI (converted); for CC50: read-out: pLC50 (the source's name) (converted); in short: as §1
[3] = Inhibition of plasma membrane electron transport pathway in mitochondrial gene-knockout human HL60p'0 cells by WST1 reduction assay
In short: (§2)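 Cells at 10^5 per well in 0.1 ml pretreated 30 min with compound in DMSO (<0.1% final), then WST-1/mPMS added (final 500 µM and 20 µM); WST-1 reduction followed in real time at 450 nm; averages ± S.E.M. of four independent experiments.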

[4] = Cytotoxicity against human Non-small cell lung carcinoma cells; assay type: functional; conditions: for TGI: read-out: pTGI (converted); for CC50: read-out: pLC50 (the source's name) (converted); in short: as §1
[5] = Cytotoxicity against human renal cancer cells; assay type: functional; conditions: Cancer cell lines; for CC50: read-out: pLC50 (the source's name) (converted); for TGI: read-out: pTGI (converted); in short: as §1
[6] = test system: HEL; assay: Antiproliferative activity against human HEL cells after 48 hrs by MTT assay; assay type: functional, cell-based
[7] = Cytotoxicity against human melanoma cells; assay type: functional; conditions: Melanoma cell; for CC50: read-out: pLC50 (the source's name) (converted); for TGI: read-out: pTGI (converted)
[8] = Inhibition of plasma membrane electron transport pathway in human HL60 cells at 200 uM by WST1 reduction assay; assay type: cell-based; conditions: HL-60
[9] = test system: Mo7e; assay: Antiproliferative activity against human Mo7e cells after 48 hrs by MTT assay; assay type: functional, cell-based
[10] = Cytotoxicity against human ovarian cancer cells; assay type: functional; conditions: Cancer cell lines; for CC50: read-out: pLC50 (the source's name) (converted); for TGI: read-out: pTGI (converted)
[11] = Inhibition of plasma membrane electron transport pathway in human HL60 cells by WST1 reduction assay; assay type: cell-based; conditions: HL-60; in short: as §2
[12] = test system: B1647; assay: Antiproliferative activity against human B1647 cells after 48 hrs by MTT assay; assay type: functional, cell-based
[13] = Cytotoxicity against human breast cancer cells; assay type: functional; conditions: Cancer cell lines; for TGI: read-out: pTGI (converted); for CC50: read-out: pLC50 (the source's name) (converted)
In short: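 MTT cytotoxicity assay in breast cancer cell lines; proliferation expressed as percent growth inhibition relative to vehicle-treated control cells; IC50 reported.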

[14] = Cytotoxicity against human colon cancer cells; assay type: functional; conditions: Cancer cell lines; for TGI: read-out: pTGI (converted); for CC50: read-out: pLC50 (the source's name) (converted); in short: as §1
[15] = Cytotoxicity against human prostate cancer cells; assay type: functional; conditions: Cancer cell lines; for TGI: read-out: pTGI (converted); for CC50: read-out: pLC50 (the source's name) (converted); in short: as §1

| SMILES | GI50 [1] [µM] | GI50 [2] [µM] | TGI [2] [µM] | IC50 [3] [µM] | GI50 [4] [µM] | GI50 [5] [µM] | Activity [6] | GI50 [7] [µM] | Activity [9] | GI50 [10] [µM] | IC50 [11] [µM] | Activity [12] | GI50 [13] [µM] | TGI [4] [µM] | GI50 [14] [µM] | TGI [14] [µM] | CC50 [7] [µM] | TGI [7] [µM] | CC50 [2] [µM] | GI50 [15] [µM] | also measured |
| --- | --- | --- | --- | --- | --- | --- | --- | --- | --- | --- | --- | --- | --- | --- | --- | --- | --- | --- | --- | --- | --- |
| O=C(O)CCC(=O)c1ccc2c(c1)/C(=C\c1cccc(/C=C3/C(=O)Nc4ccc(C(=O)CCC(=O)O)cc43)n1)C(=O)N2 | 15.5 | 30.2 | 61.7 |  |  |  |  |  |  |  |  |  |  |  |  |  |  |  |  |  |  |
| CC(=O)n1c(=O)/c(=C/c2c[nH]c3ccccc23)n(C(C)=O)c(=O)/c1=C/c1c[nH]c2ccccc12 | 93.3 | 75.9 |  | > 117 | 85.1 | 29.5 | Active | 87.1 | Active | 79.4 | > 117 | Active | 66.1 |  |  |  |  |  |  |  | Activity [8]: inactive |
| O=c1[nH]/c(=C\c2c[nH]c3ccccc23)c(=O)[nH]/c1=C\c1c[nH]c2ccccc12 |  | 64.6 |  | > 117 | 97.7 | 70.8 | Active | 55 | Active |  | > 117 | Active | 64.6 |  |  |  |  |  |  |  | Activity [8]: inactive |
| CN(C)c1ccc2c(c1)/C(=C\c1cccc(/C=C3/C(=O)Nc4ccc(N(C)C)cc43)n1)C(=O)N2 | 2.34 | 4.37 | 44.7 | > 117 | 5.25 | 8.71 | Active | 4.37 | Active | 7.59 | > 117 | Active | 6.03 | 43.7 | 6.76 | 38.9 | 60.3 | 30.2 | 89.1 | 3.55 | TGI [1]: 9.55 µM; Activity [8]: inactive; TGI [15]: 29.5 µM; TGI [13]: 69.2 µM |
| O=C1Nc2ccccc2/C1=C\c1cccc(/C=C2/C(=O)Nc3ccccc32)n1 | 0.234 | 0.575 | 1.82 |  | 0.813 |  |  | 0.302 |  | 0.589 |  |  | 0.49 | 3.16 | 0.282 | 0.776 | 4.68 | 0.933 | 7.08 | 0.631 | CC50 [4]: 22.4 µM; TGI [1]: 1.95 µM; CC50 [14]: 6.46 µM; CC50 [5]: 5.37 µM; TGI [5]: 1.62 µM; CC50 [15]: 24.5 µM; TGI [15]: 2.69 µM; CC50 [10]: 6.61 µM; TGI [10]: 1.78 µM; CC50 [13]: 57.5 µM |
| CN1C(=O)/C(=C/c2cccc(/C=C3/C(=O)N(C)c4ccccc43)n2)c2ccccc21 | 3.09 | 7.59 | 29.5 | > 117 | 12 | 10 | Active | 4.9 | Active | 10 | > 117 | Active | 8.91 | 30.2 | 10 | 28.2 | 43.7 | 22.4 | 50.1 | 13.5 | CC50 [5]: 46.8 µM; TGI [5]: 23.4 µM; Activity [8]: inactive; TGI [10]: 29.5 µM; TGI [13]: 33.1 µM |
| COc1cc2c(cc1C)NC(=O)/C2=C/c1cccc(/C=C2/C(=O)Nc3cc(C)c(OC)cc32)n1 | 4.37 | 89.1 |  | > 117 | 83.2 | 52.5 | Active | 79.4 | Active | 89.1 | > 117 | Active | 74.1 |  | 49 |  |  |  |  | 33.9 | CC50 [1]: 91.2 µM; TGI [1]: 60.3 µM; TGI [13]: 93.3 µM |
| O=C1Nc2ccc(S(=O)(=O)O)cc2/C1=C\c1cccc(/C=C2/C(=O)Nc3ccc(S(=O)(=O)O)cc32)n1 | 93.3 |  |  |  |  | 85.1 |  | 95.5 |  |  |  |  |  |  |  |  |  |  |  |  |  |
| O=C1Nc2ccccc2/C1=c1/[nH]c(=O)/c(=C2/C(=O)Nc3ccccc32)[nH]c1=O |  | 74.1 |  |  | 85.1 | 83.2 |  |  |  | 97.7 |  |  | 85.1 |  |  |  |  |  |  |  |  |
| COc1ccc2[nH]cc(/C=c3\[nH]c(=O)/c(=C/c4c[nH]c5ccc(OC)cc45)[nH]c3=O)c2c1 |  |  |  |  |  |  |  | 72.4 |  | 89.1 |  |  | 79.4 |  |  |  |  |  |  |  |  |
| CC[C@]1(O)C[C@H]2CN(CCc3c([nH]c4ccccc34)[C@@](C(=O)OC)(c3cc4c(cc3OC)N(C=O)[C@H]3[C@@](O)(C(=O)OC)[C@H](OC(C)=O)[C@]5(CC)C=CCN6CC[C@]43[C@@H]65)C2)C1 [VINCRISTINE SULFATE] | 0.1 | 0.126 |  |  | 0.251 | 0.316 |  | 0.158 |  | 0.316 |  |  | 0.316 |  | 0.1 |  |  |  | 200 | 0.126 | CC50 [1]: 631 µM; CC50 [14]: 79.4 µM; CC50 [5]: 251 µM; CC50 [15]: 316 µM; CC50 [10]: 316 µM; CC50 [13]: 316 µM |
| O=C1Nc2ccc(Br)cc2/C1=C\c1cccc(/C=C2/C(=O)Nc3ccc(Br)cc32)n1 |  | 3.72 | 14.1 |  | 11 | 7.94 |  | 10 |  | 9.77 |  |  | 6.17 | 28.2 | 10.5 | 24.5 | 52.5 | 23.4 | 40.7 | 6.46 | CC50 [4]: 63.1 µM; CC50 [14]: 52.5 µM; CC50 [5]: 51.3 µM; TGI [5]: 21.9 µM; CC50 [15]: 55 µM; TGI [15]: 20.9 µM; CC50 [10]: 58.9 µM; TGI [10]: 25.7 µM; CC50 [13]: 53.7 µM; TGI [13]: 18.2 µM |
| O=C1Nc2cc(Cl)ccc2/C1=C\c1cccc(/C=C2/C(=O)Nc3cc(Cl)ccc32)n1 | 1.45 | 2.24 | 7.76 | > 117 | 3.72 | 1.07 | Active | 1.78 | Active | 3.02 | > 117 | Active | 2.29 | 14.8 | 1.74 | 4.9 | 21.4 | 6.17 | 36.3 | 3.39 | CC50 [4]: 57.5 µM; CC50 [1]: 95.5 µM; TGI [1]: 8.13 µM; CC50 [14]: 25.1 µM; CC50 [5]: 20 µM; TGI [5]: 3.31 µM; CC50 [15]: 70.8 µM; TGI [15]: 40.7 µM; CC50 [10]: 63.1 µM; TGI [10]: 19.5 µM; CC50 [13]: 52.5 µM; TGI [13]: 13.5 µM |
| Cc1cc2c(cc1O)/C(=C\c1cccc(/C=C3/C(=O)Nc4cc(C)c(O)cc43)n1)C(=O)N2 | 27.5 |  |  | > 117 | 85.1 | 67.6 | Active | 87.1 | Active | 75.9 | > 117 | Active | 70.8 |  | 72.4 |  |  |  |  | 66.1 | TGI [13]: 87.1 µM |
| O=C1Nc2ccc(F)cc2/C1=C\c1cccc(/C=C2/C(=O)Nc3ccc(F)cc32)n1 | 1.17 | 3.8 | 11.5 | > 117 | 7.24 | 4.17 | Active | 2.04 | Active | 4.17 | > 117 | Active | 2.95 | 26.3 | 2.14 | 5.37 | 36.3 | 4.9 | 53.7 | 3.47 | CC50 [4]: 79.4 µM; TGI [1]: 7.76 µM; CC50 [14]: 39.8 µM; CC50 [5]: 51.3 µM; TGI [5]: 12.9 µM; CC50 [15]: 74.1 µM; TGI [15]: 12.3 µM; CC50 [10]: 81.3 µM; CC50 [13]: 50.1 µM; TGI [13]: 14.5 µM |
| O=C1Nc2ccc(C(=O)O)cc2/C1=C\c1cccc(/C=C2/C(=O)Nc3ccc(C(=O)O)cc32)n1 | 6.17 | 72.4 | 87.1 | > 117 |  |  | Active |  | Active |  | > 117 | Active |  |  |  |  |  |  |  |  | CC50 [1]: 34.7 µM; TGI [1]: 21.4 µM; Activity [8]: inactive |
| COc1ccc2c(c1)/C(=C\c1cccc(/C=C3/C(=O)N(C)c4ccc(OC)cc43)n1)C(=O)N2C | 38 | 3.24 | 14.8 |  | 2.45 | 1.51 |  | 1.05 |  | 2.57 |  |  | 1.62 | 19.1 | 1.45 | 3.39 | 8.91 | 3.8 |  | 2.09 | CC50 [4]: 74.1 µM; CC50 [14]: 11.7 µM; CC50 [5]: 20.9 µM; TGI [5]: 5.25 µM; CC50 [13]: 63.1 µM |
